Data set [1] deals with T1, Polyamine deacetylase HDAC10 (Homo sapiens) (UniProt Q969S8).
T1 sequence (whole entry): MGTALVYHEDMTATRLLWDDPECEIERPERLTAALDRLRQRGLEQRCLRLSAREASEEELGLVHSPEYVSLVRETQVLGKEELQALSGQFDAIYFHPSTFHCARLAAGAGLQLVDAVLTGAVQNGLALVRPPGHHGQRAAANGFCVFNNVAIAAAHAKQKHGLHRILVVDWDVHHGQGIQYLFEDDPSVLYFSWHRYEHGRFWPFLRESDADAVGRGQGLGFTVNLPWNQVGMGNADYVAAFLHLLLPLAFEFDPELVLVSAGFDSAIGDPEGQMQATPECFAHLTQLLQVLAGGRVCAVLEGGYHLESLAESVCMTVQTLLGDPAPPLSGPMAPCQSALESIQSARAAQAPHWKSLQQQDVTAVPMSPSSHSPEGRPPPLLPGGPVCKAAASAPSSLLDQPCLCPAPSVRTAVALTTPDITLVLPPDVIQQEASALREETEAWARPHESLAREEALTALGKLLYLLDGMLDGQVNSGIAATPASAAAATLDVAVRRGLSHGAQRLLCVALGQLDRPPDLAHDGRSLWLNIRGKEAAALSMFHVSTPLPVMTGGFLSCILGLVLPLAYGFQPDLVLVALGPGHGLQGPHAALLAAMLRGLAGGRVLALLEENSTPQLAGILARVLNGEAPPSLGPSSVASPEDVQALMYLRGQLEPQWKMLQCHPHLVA
The data set is described as follows: Inhibition of human recombinant HDAC10 using fluorogenic peptide p53 residues 379-382 (RHKK(Ac)AMC) as residues at 10 uM by fluorescence method. Summed up:
(§1)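 Selectivity profile across HDAC isoforms 1–11 at a single concentration of 10 μM, run in duplicate.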

The target in data set [2] is T2, Protein deacetylase HDAC6 (Homo sapiens) (UniProt Q9UBN7).
T2 sequence (whole entry): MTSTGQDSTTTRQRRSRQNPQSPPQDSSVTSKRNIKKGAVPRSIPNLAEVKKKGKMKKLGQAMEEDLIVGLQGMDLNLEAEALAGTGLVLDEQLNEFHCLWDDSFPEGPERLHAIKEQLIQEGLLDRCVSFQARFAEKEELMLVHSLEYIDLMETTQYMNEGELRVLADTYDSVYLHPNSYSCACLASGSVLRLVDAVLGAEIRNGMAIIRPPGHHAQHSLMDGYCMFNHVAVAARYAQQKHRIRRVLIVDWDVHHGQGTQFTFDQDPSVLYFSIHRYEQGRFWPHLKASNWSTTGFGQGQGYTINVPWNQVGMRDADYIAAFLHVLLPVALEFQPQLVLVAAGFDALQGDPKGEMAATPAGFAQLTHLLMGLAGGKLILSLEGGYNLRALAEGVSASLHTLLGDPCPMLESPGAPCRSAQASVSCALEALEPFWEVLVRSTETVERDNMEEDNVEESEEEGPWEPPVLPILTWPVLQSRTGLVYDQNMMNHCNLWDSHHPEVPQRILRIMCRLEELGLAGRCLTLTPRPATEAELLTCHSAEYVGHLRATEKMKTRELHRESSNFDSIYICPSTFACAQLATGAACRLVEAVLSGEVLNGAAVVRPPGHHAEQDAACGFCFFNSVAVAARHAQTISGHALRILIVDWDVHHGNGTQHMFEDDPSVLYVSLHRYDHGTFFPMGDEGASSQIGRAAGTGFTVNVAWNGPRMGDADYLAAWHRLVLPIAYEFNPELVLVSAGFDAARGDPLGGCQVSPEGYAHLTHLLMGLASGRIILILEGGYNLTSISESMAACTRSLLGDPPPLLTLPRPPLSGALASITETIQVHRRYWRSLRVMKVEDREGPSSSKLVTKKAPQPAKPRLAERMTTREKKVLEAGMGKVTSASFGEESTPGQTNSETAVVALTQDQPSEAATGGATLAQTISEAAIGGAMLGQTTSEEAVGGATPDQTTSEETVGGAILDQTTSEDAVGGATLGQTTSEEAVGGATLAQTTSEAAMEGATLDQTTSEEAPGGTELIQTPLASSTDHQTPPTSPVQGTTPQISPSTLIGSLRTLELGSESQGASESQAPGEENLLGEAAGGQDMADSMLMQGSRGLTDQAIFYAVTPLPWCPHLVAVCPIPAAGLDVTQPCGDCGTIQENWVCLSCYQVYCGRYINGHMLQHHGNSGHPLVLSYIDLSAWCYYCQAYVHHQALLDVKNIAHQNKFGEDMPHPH
The data set is described as follows: Inhibition of human recombinant HDAC6 using fluorogenic peptide p53 residues 379-382 (RHKK(Ac)AMC) as residues at 10 uM by fluorescence method. Summed up: as §1

Data set [3] addresses Histone deacetylase 3 (Homo sapiens) (UniProt O15379). The experiment in a line: Inhibition of human recombinant HDAC3 using fluorogenic peptide p53 residues 379-382 (RHKK(Ac)AMC) as residues at 10 uM by fluorescence method. The method in brief: as §1
Data set [4] can be described thus: Permeability of the compound at pH 7.4 PBS buffer at 100 uM measured upto 6 hrs by PAMPA-BBB assay.
A further data set deals with N9. The experiment in a line: Immunomodulatory activity in mouse N9 cells assessed as reduction in LPS-induced iNOS expression at 5 to 25 uM incubated for 24 hrs by Western blot analysis. Type of data set: functional, cell-based. Summed up: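 N9 mouse microglial cells stimulated with LPS (100 ng/mL) and treated at 5 and 25 μM. iNOS and MRC1 levels were read by Western blot with GAPDH as loading control. Densitometry is expressed as percentage of LPS-only cells, as mean ± SE of three independent experiments.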

The target of data set [5] is Histone deacetylase 2 (Homo sapiens) (UniProt Q92769). The experiment in a line: Inhibition of human recombinant HDAC2 using fluorogenic peptide p53 residues 379-382 (RHKK(Ac)AMC) as residues at 10 uM mins by fluorescence method. The method in brief:
as §1

Data set [6] deals with T3, Histone deacetylase 11 (Homo sapiens) (UniProt Q96DB2).
T3 sequence (whole entry): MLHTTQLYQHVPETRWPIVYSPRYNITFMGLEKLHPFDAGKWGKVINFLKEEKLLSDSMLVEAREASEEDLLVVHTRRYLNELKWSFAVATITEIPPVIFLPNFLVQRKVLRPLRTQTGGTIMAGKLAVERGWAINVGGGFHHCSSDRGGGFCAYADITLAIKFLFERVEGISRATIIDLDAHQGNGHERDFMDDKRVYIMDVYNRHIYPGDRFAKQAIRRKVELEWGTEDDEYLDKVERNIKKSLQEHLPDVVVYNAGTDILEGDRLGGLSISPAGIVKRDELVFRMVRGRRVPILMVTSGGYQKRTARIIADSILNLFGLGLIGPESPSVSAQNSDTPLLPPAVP
The experiment in a line: Inhibition of human recombinant HDAC11 using fluorogenic trifluoroacetyl lysine as substrate at 10 uM by fluorescence method. The method in brief:
as §1

Data set [7] addresses Histone deacetylase 4 (Homo sapiens) (UniProt P56524). The data set is described as follows: Inhibition of human recombinant HDAC4 using fluorogenic trifluoroacetyl lysine as substrate at 10 uM by fluorescence method. The method in brief:
as §1

Active and inactive are the calls of the source. The rule behind the calls is not given here.

Sequence of Histone deacetylase 2 (Homo sapiens) (Q92769 whole entry, the tested form may be a part): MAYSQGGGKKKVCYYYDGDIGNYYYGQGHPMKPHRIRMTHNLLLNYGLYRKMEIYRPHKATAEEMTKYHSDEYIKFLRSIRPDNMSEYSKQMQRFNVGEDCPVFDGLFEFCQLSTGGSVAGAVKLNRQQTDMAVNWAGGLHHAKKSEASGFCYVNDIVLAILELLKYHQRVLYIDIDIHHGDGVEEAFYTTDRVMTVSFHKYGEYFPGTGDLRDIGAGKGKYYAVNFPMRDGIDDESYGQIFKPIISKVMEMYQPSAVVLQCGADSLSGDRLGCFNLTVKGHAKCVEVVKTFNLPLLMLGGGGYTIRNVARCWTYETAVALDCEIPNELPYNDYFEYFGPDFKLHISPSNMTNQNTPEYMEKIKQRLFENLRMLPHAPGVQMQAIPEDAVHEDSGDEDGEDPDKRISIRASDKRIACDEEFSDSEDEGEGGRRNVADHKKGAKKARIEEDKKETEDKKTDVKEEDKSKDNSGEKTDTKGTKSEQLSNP
Sequence of Histone deacetylase 4 (Homo sapiens) (P56524 whole entry): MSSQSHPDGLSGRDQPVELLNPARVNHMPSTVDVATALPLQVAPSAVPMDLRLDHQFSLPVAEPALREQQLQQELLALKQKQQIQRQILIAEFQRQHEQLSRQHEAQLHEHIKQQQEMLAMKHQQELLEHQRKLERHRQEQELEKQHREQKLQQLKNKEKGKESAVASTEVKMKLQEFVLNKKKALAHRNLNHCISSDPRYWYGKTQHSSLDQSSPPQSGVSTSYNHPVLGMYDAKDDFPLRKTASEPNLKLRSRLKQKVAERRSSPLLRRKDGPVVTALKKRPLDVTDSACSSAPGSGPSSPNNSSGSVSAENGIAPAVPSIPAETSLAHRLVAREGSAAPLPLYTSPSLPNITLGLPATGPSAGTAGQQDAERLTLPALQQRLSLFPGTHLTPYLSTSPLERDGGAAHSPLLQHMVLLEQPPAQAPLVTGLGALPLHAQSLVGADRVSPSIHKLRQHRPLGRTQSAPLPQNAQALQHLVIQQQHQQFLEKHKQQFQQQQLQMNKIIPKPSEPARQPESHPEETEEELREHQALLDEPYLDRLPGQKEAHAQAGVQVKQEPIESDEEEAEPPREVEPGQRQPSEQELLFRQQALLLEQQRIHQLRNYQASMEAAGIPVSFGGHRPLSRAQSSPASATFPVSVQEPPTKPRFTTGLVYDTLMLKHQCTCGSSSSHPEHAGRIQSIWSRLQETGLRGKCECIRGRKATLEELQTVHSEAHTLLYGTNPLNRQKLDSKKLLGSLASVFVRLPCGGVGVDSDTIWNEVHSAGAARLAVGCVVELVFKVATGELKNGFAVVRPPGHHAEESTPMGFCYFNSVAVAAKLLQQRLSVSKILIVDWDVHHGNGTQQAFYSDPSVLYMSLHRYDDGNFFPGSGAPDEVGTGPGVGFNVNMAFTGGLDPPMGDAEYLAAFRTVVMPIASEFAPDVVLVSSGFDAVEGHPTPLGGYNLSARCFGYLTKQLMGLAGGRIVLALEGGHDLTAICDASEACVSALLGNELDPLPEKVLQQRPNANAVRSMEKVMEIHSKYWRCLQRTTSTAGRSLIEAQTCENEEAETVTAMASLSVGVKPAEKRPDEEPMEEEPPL
Sequence of Histone deacetylase 3 (Homo sapiens) (O15379 whole entry, the tested form may be a part): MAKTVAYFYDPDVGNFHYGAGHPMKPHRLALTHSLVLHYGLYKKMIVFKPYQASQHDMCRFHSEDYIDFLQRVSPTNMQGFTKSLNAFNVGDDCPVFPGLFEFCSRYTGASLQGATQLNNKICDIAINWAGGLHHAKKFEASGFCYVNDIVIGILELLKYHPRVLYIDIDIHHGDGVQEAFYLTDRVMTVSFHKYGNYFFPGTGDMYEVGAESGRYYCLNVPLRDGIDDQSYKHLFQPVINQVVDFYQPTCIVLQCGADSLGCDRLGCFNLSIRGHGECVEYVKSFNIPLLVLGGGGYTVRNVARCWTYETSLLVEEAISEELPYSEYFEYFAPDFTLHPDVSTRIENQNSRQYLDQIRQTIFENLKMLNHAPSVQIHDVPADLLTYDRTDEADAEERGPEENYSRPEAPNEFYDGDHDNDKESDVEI

With `COc1cccc(CCCCCCCC(=O)NO)c1`, the inhibition entry in data set [1], in data set [3], in data set [5], in data set [6] and in data set [7] was “inactive” each time. The inhibition entry in data set [2] was “Active”. The molecule further had a Papp at 6 h, 100 µM in data set [4] of 13.4 ×10⁻⁶ cm/s. Also, the outcome in the data set with N9 was Active.
For the molecule `COC(=O)c1c(CCCCCCCC(=O)NO)cccc1OC`, the inhibition result in data set [1], in data set [3], in data set [5], in data set [6] and in data set [7] was “inactive” throughout. The inhibition result in data set [2] is “Active”. The same molecule registered a Papp at 6 h, 100 µM in data set [4] of 10.2 ×10⁻⁶ cm/s. Also, in the data set on N9, the outcome was Active.

The values are drawn from ChEMBL document CHEMBL4433221, “Novel Sustainable-by-Design HDAC Inhibitors for the Treatment of Alzheimer's Disease” (ACS Med Chem Lett, 2019).
